# Experimental data: ChEMBL document CHEMBL3769315 (J Med Chem, 2016)
# How the values were obtained:
# Hepatitis C virus [1] = assay: microbe, parasite or virus in culture; assay type: functional, organism-based, Hepacivirus hominis; conditions: JFH-1, Huh-7.5.1, 48 h
# [2] = Cytotoxicity against human Huh7.5.1 cells assessed as ATP level by luminescence analysis; conditions: huh-7
# [3] = Selectivity index, ratio of CC50 for human Huh7.5.1 cells infected with HCV JFH-1 virus to EC50 for HCV JFH-1 virus
# Hepatitis C virus [4] = assay: Antiviral activity against HCV genotype 2a assessed as inhibition of RNA replication at 3.2 uM by cell-based replicon assay; assay type: functional, Hepacivirus hominis
# Procedure, shortened: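 GT 2a subgenomic HCV replicon cells were seeded at 10^4 cells/well and incubated overnight. They were then exposed to compound for 48 h, and replication was read by luciferase activity. Results are given as % of DMSO control.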
# Hepatitis C virus [5] = assay: Antiviral activity against single rounded infectious HCV infected in human Huh7.5.1 cells assessed as viral level at 3.2 uM after 48 hrs by luciferase reporter gene assay; assay type: functional, Hepacivirus hominis; conditions: Huh-7, 48 h
# Procedure, shortened: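 Huh7.5.1 cells (10^4 cells/well, overnight) were infected with single-round infectious HCV (HCVsc) in the presence of compound. Viral level was measured by luciferase after 48 h and expressed as % of DMSO control. The assay reports inhibition of early stages before assembly.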
# Hepatitis C virus [6] = assay: Antiviral activity against HCV genotype 1b pseudoparticle infected in human Huh7.5.1 cells assessed as inhibition of virus entry at 3.2 uM after 4 hrs by luciferase reporter gene assay; assay type: functional, Hepacivirus hominis; conditions: Huh-7, 4 h
# Procedure, shortened: (§1)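 Huh7.5.1 cells seeded at 10^4 cells/well, cultured overnight, then infected for 4 h with pseudoparticles (HCVpp GT 1a or 1b, MLVpp, VSV-Gpp) while compound was present. Cells were washed and cultured 48 h, then a luciferase read-out was taken. Values are expressed as % of DMSO control. Cyclosporin A 10 μM and bafilomycin A1 10 nM were run in parallel.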
# Hepatitis C virus [7] = assay: Antiviral activity against HCV genotype 1a pseudoparticle infected in human Huh7.5.1 cells assessed as inhibition of virus entry at 3.2 uM after 4 hrs by luciferase reporter gene assay; assay type: functional, Hepacivirus hominis; conditions: subtype 1a, Huh-7, 4 h
# Procedure, shortened: as §1
# Murine leukemia virus [8] = assay: Antiviral activity against Murine leukemia virus pseudoparticle infected in human Huh7.5.1 cells at 3.2 uM after 4 hrs by luciferase reporter gene assay; assay type: functional; conditions: Huh-7, 4 h
# Procedure, shortened: as §1
# [9] = test system: Vesicular stomatitis virus; assay: Antiviral activity against Vesicular stomatitis virus G pseudoparticle infected in human Huh7.5.1 cells at 3.2 uM after 4 hrs by luciferase reporter gene assay; assay type: functional; conditions: Huh-7, 4 h
# Procedure, shortened: as §1
# [10] = Solubility of compound in phosphate buffer at pH 7.4
# [11] = Half life of compound in CD-1 mouse liver at 10 mg/kg, ip by UPLC-MS/MS analysis; assay type: ADME, organism-based; conditions: CD-1, mouse, liver
# Procedure, shortened: (§2)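 Male CD-1 mice (~35 g) got a single i.p. dose of 10 mg/kg, prepared fresh at 2 mg/mL in 10% PEG300 / 90% of 30% HP-β-CD in water. Drug was measured by UPLC-MS/MS. Parameters came from noncompartmental analysis, with AUC by the linear trapezoidal method and liver/plasma ratios taken.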
# [12] = Cmax in CD-1 mouse liver at 10 mg/kg, ip after 24 hrs by UPLC-MS/MS analysis; assay type: ADME, organism-based; parameters: dose 10 mg/kg, route intraperitoneal
# Procedure, shortened: as §2
# Hepatocyte = conditions: human, hepatocytes
# histamine H1 receptor = histamine H1 receptor (Homo sapiens, UniProt P35367); assay: in vitro; conditions: PathHunter cells
# Chain of histamine H1 receptor (P35367 whole entry): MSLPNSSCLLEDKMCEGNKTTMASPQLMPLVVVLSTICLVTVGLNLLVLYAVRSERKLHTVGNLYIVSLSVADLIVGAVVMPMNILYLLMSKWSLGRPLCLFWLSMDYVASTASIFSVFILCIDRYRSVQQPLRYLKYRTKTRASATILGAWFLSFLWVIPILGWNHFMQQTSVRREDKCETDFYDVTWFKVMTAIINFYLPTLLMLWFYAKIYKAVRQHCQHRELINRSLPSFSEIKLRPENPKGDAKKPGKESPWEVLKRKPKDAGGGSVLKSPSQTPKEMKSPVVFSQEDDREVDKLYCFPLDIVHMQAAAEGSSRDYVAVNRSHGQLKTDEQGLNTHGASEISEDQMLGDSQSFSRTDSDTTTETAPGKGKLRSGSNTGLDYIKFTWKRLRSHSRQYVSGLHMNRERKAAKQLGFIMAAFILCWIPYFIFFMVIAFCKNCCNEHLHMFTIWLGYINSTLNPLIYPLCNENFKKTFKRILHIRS
# [13] = (§3) Metabolic stability in rat liver microsomes assessed as half life by LC-MS/MS analysis in presence of NADPH
# Liver microsome [14] = assay: as §3
# Hepatitis C virus [15] = assay: microbe, parasite or virus in culture; assay type: functional, Hepacivirus hominis; conditions: Huh-7, 48 h
# Hepatitis C virus [16] = assay: Antiviral activity against HCV genotype 1a pseudoparticle infected in human Huh7.5.1 cells assessed as inhibition of virus entry at 10 uM after 4 hrs by luciferase reporter gene assay; assay type: functional, Hepacivirus hominis; conditions: subtype 1a, Huh-7, 4 h
# Hepatitis C virus [17] = assay: Antiviral activity against HCV genotype 1b pseudoparticle infected in human Huh7.5.1 cells assessed as inhibition of virus entry at 10 uM after 4 hrs by luciferase reporter gene assay; assay type: functional, Hepacivirus hominis; conditions: Huh-7, 4 h
# Murine leukemia virus [18] = assay: Antiviral activity against Murine leukemia virus pseudoparticle infected in human Huh7.5.1 cells at 10 uM after 4 hrs by luciferase reporter gene assay; assay type: functional; conditions: Huh-7, 4 h
# [19] = test system: Vesicular stomatitis virus; assay: Antiviral activity against Vesicular stomatitis virus G pseudoparticle infected in human Huh7.5.1 cells at 10 uM after 4 hrs by luciferase reporter gene assay; assay type: functional; conditions: Huh-7, 4 h
# Hepatitis C virus [20] = assay: Antiviral activity against HCV genotype 2a assessed as inhibition of RNA replication at 10 uM by cell-based replicon assay; assay type: functional, Hepacivirus hominis
# Procedure, shortened: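 GT 2a subgenomic replicon cells were plated at 10^4/well and incubated overnight. They were then treated with compound (10 μM, or 3.2 or 1 μM for some compounds) for 48 h. Luciferase activity was read and expressed as % of DMSO.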
# Liver microsome [21] = assay: Metabolic stability in human liver microsomes assessed as half life by LC-MS/MS analysis in presence of NADPH
# [22] = Metabolic stability in mouse liver microsomes assessed as half life by LC-MS/MS analysis in presence of NADPH
Structure (SMILES),EC50 (Hepatitis C virus [1]) [µM],CC50 [2] [µM],selectivity ratio [3],also measured
c1ccc(C(c2ccccc2)c2ccncc2)cc1,> 31.6,65.1,< 2,
Clc1ccc(C(c2ccc(Cl)cc2)N2CCCCC2)cc1,17.4,69,4,
CCCCN1CCN([C@H](c2ccccc2)c2ccc(Cl)cc2)CC1,0.195,40.8,209,
CN1CCN([C@H](c2ccccc2)c2ccc(Cl)cc2)CC1,0.02,37.5,,
Clc1ccc([C@H](c2ccccc2)N2CCNCC2)cc1,0.032,9.31,333,"inhibition at 3.2 µM (Hepatitis C virus [4]): 61.6%; inhibition at 3.2 µM (Hepatitis C virus [5]): 28.1%; inhibition at 3.2 µM (Hepatitis C virus [6]): 66.3%; inhibition at 3.2 µM (Hepatitis C virus [7]): 98.8%; inhibition at 3.2 µM (Murine leukemia virus [8]): 57.5%; inhibition at 3.2 µM [9]: 51.9%; solubility kinetic [10]: 30.3 µg/mL; half-life [11]: 4.7 h; Cmax [12]: 216 µM; CC50 (Hepatocyte): 9.01 µM; inhibition at 2 h, 0.01 µM (histamine H1 receptor): 88.1%"
CCN1CCN([C@H](c2ccccc2)c2ccc(Cl)cc2)CC1,,37.9,,half-life [13]: 2.2 h
CC(C)CN1CCN([C@H](c2ccccc2)c2ccc(Cl)cc2)CC1,0.232,58.2,251,
OCCOCCN1CCN(C(c2ccc(Cl)cc2)c2ccc(Cl)cc2)CC1,,,,"t1/2 (Liver microsome [14]): 0.228 h; inhibition at 10 µM (Hepatitis C virus [15]): 1.8%; inhibition at 10 µM (Hepatitis C virus [16]): 71.7%; inhibition at 10 µM (Hepatitis C virus [17]): 80.8%; inhibition at 10 µM (Murine leukemia virus [18]): 108%; inhibition at 10 µM [19]: 109%; inhibition at 10 µM (Hepatitis C virus [20]): 98.8%; t1/2 (Liver microsome [21]): > 0.5 h; t1/2 [22]: 0.167 h; solubility kinetic [10]: 44.5 µg/mL; inhibition at 2 h, 0.01 µM (histamine H1 receptor): 23.7%"
FC(F)(F)CN1CCN([C@@H](c2ccccc2)c2ccc(Cl)cc2)CC1,> 31.6,> 100,,
CN1CCC(N(c2ccccc2)c2ccccc2)CC1,2.72,56.8,21,
CCCN1CCN([C@@H](c2ccccc2)c2ccc(Cl)cc2)CC1,0.032,39.7,1240,
c1ccc(C(c2ccccc2)C2CCNCC2)cc1,0.072,32.5,451,
CCCN1CCN([C@H](c2ccccc2)c2ccc(Cl)cc2)CC1,0.024,48.5,2020,
[2H]C([2H])([2H])N1CCN([C@H](c2ccccc2)c2ccc(Cl)cc2)CC1,0.04,46.7,,
FC(F)(F)CN1CCN([C@H](c2ccccc2)c2ccc(Cl)cc2)CC1,> 31.6,,,
Clc1ccc([C@H](c2ccccc2)N2CCN(C3CCCC3)CC2)cc1,0.019,30.4,1600,
CC(=O)N1CCN([C@@H](c2ccccc2)c2ccc(Cl)cc2)CC1,22,91.3,4,
Clc1ccc([C@H](c2ccccc2)N2CCN(C3CCCCC3)CC2)cc1,0.177,12.3,69,
CN1CCC(N(c2ccccc2)c2ccc(OC(C)(C)C)cc2)CC1,0.354,78.7,222,
CCCCN1CCN([C@@H](c2ccccc2)c2ccc(Cl)cc2)CC1,0.042,31.1,740,
